High-throughput results deposited in PubChem BioAssay by several laboratories.
SENP8 block-1: inhibitors of human SENP8 protease; purified SENP8, Z-RLRGG-aminoluciferin cleavage, luminescence; inhibition, % at 10 µM; 1.2% of 330,000 active; in the data active = inhibition above about 50%
Target sequence (Q96LD8 whole entry, looked up): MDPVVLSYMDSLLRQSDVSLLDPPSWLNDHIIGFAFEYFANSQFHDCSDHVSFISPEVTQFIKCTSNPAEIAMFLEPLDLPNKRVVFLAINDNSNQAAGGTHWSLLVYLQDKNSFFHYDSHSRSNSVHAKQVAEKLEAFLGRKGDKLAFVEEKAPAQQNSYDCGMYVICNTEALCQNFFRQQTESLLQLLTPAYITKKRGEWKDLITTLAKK
SENP8 block-2: SENP8 (human) protease inhibition; recombinant SENP8, Nedd8 substrate fluorescence; inhibition, % at 20 µM; 0.64% of 360,000 active; in the data active = inhibition mostly above about 40%, no sharp cut-off; inactive = mostly below about 27%
SENP7 block: blocks the human protease SENP7; Q9BQF6; recombinant SENP7, Z-RLRGG-aminoluciferin luminescence, 40 min; inhibition, % at 5 µM; 1.5% of 330,000 active;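 active = inhibition above about 50% at the single test dose, limit read from the data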;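 also: plate controls were DMSO with enzyme for no effect and no enzyme buffer wells for full effect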
SENP1 inh: SENP1 (human) catalytic domain inhibition. Q9P0U3. recombinant SENP1 catalytic domain, CyPet-SUMO1-YPet FRET cleavage. inhibition, % at 10 µM. 0.21% of 360,000 active;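 active = inhibition at least 30% at 10 µM, raw YFP signal under a set limit, fluorescence ratio 0.5 to 1.5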;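 also: 0% = enzyme with DMSO and 100% = no enzyme wells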
Target sequence (Q9P0U3 419-644 limits assumed): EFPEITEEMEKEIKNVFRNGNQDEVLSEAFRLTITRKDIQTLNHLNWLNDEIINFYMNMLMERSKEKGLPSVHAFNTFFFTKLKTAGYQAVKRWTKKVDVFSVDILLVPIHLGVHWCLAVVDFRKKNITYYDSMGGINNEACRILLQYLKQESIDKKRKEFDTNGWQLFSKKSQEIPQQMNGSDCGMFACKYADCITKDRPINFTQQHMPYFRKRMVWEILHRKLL
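Material: hSENP1 catalytic domain, recombinant; medium: Tris pH 8 with BME, BSA, NP40 and catalase; compound: single concentration of 10 µM compound, 0.5% DMSO final; technique: FRET read of cyan and yellow fluorescence; timing: 50 min enzyme reaction, room temperature, light-protected; reagent: SFCypet-SUMO1-SFYpet substrate at 25 nM; control set: no-enzyme low, enzyme-DMSO high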
SENP6 inh: SENP6 protease inhibition; 1.8% of 330,000 active; Recombinant SENP6 catalytic domain, aminoluciferin luminescence; Q9GZR1; AID 2599; inhibition, % at 10 µM;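 active = inhibition above about 50% at the single tested dose, limit read from the data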;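 also: plate controls were DMSO wells with enzyme for no effect and DMSO wells lacking enzyme for full effect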
HSP90 refold inh: HSP90 refolding inhibition in rabbit reticulocyte lysate; luciferase refolding luminescence, 3 h; inhibition, % at 5.6 µM; 0.91% of 290,000 active;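 active = inhibition above the screen-wide mean plus 3 SD, computed separately per campaign, cut at about 16% in these data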;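 also: 0% = DMSO wells and 100% = 60 µM geldanamycin wells; inhibitors lower the luminescence because luciferase stays unfolded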
SENP8 conf: human SENP8 inhibition, confirmed. Recombinant SENP8, Z-RLRGG-aminoluciferin luminescence, 60 min. AID 488912. shares compounds with SENP7 block. inhibition, % at 12.5 µM. 40% of 6,200 active;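 active = mean inhibition across replicates above about 50%, limit read from the data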
SENP6 confirm: confirmation of human SENP6 protease inhibitors | 58% of 6,200 active | shares compounds with SENP7 block | recombinant SENP6, Z-RLRGG-aminoluciferin luminescence | inhibition, % at 12.5 µM
SENP7 confirm: human SENP7 inhibition, confirmed; shares compounds with SENP7 block; recombinant SENP7, Z-RLRGG-aminoluciferin luminescence, 40 min; inhibition, % at 12.5 µM; 69% of 6,200 active; AID 488917
Casp3 select: selectivity test for SENP inhibitors: human caspase-3 inhibition; shares compounds with SENP7 block; purified caspase-3, Z-DEVD-aminoluciferin luminescence, 60 min; inhibition, % at 12.5 µM; 60% of 6,200 active;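 active = mean inhibition above about 50%, limit read from the data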;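 also: plate controls were enzyme with DMSO for no effect and wells without caspase-3 for full effect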
Target sequence (P42574 28-227 limits assumed): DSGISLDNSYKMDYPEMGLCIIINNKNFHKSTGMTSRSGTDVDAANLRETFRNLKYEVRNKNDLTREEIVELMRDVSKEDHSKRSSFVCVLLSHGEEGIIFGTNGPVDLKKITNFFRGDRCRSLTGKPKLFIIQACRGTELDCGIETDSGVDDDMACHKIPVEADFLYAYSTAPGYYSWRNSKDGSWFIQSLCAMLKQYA
Luc interf: interferes with luciferase luminescence in SENP counter-screen. AID 488919. 39% of 6,200 active. inhibition, % at 12.5 µM. shares compounds with SENP7 block. Pre-incubated SENP8/Z-RLRGG-aminoluciferin, luciferase luminescence interference;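 active = mean inhibition above about 50% when retested at one dose, limit read from the data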;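 also: plate controls were DMSO wells with completed reaction for no effect and substrate without enzyme for full effect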
Active calls of the source: *; . = no result shown. Sampled rows, rich in hits. Any-hit rate of the full collection: about 2.9%.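 The calls were made as follows, unless noted: active = mean inhibition above about 50% in the one-dose retest (limit read from the data); inactive = the rest.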

SMILES	SENP8 block-1	SENP8 block-2	SENP7 block	SENP1 inh	SENP6 inh	HSP90 refold inh	SENP8 conf	SENP6 confirm	SENP7 confirm	Casp3 select	Luc interf
Cc1ccc(Nc2nnc(SCC(=O)NCCN3C(=O)CSC3=O)s2)cc1C	46.5	8.3	53.0*	1.0	24.7	4.3	51.2*	46.0	77.8*	63.5*	55.2*
O=[N+]([O-])c1cccc(/C=C/c2nc[nH]c2[N+](=O)[O-])c1	57.3*	18.2	25.0	3.0	70.1*	-0.8	18.1	14.8	16.1	49.1	2.9
Nc1nccc(-c2cc(-c3ccc(Cl)cc3Cl)no2)n1	92.5*	-208.2	95.0*	-1.7	95.4*	-0.4	79.7*	86.8*	91.4*	76.0*	42.2
CCC(=O)Nc1ccccc1Sc1ncnc2scc(-c3ccccc3)c12	3.4	6.4	5.2	-3.1	1.0	-4.3	.	.	.	.	.
CCn1cc(C(=O)O)c(=O)c2cnc(N3CCN(C(=S)NC(=O)c4ccc(OC)cc4)CC3)nc21	0.8	-33.7	6.0	0.2	8.3	1.3	.	.	.	.	.
O=C1/C(=C\c2ccc3ccccc3c2)CCCc2ccccc21	22.3	18.7	31.2	-1.1	-15.2	-1.9	.	.	.	.	.
Oc1[nH]c2ccccc2c1N=Nc1nc2ccccc2s1	55.4*	29.2	89.2*	41.0*	71.7*	-4.8	39.7	31.8	50.7*	35.9	42.9
O=C(O)CSCC(=O)Nc1ccc(-c2nc3ccccc3s2)cc1	92.1*	-439.3	91.7*	-22.3	94.2*	13.1	95.7*	96.2*	101.3*	96.1*	95.5*
COc1ccc(S(=O)(=O)N(C)C[C@@H]2OCCCC[C@@H](C)Oc3ccc(NS(=O)(=O)c4cccs4)cc3C(=O)N([C@H](C)CO)C[C@@H]2C)cc1	.	6.3	.	-0.4	.	.	.	.	.	.	.
Cc1ncsc1C(=O)Nc1nc2c(s1)CCCC2	91.8*	-41.4	98.9*	1.0	96.0*	1.0	52.5*	98.2*	103.1*	97.6*	53.2*
CCOC(=O)C1(C(=O)OCC)NC(=O)CC1C(C)C (stereo not given)	.	7.7	.	-1.3	.	.	.	.	.	.	.
COc1cc(C(=O)NC2CC2)cc(OC)c1OC	.	18.4	.	1.2	.	.	.	.	.	.	.
CC(C)(C)c1ccc(SCCc2ccccn2)cc1	0.0	-2.1	8.0	0.3	6.0	-2.9	.	.	.	.	.
CC(OC(=O)C1CCN(c2ccc(C(F)(F)F)cn2)CC1)C(=O)c1ccccc1 (stereo not given)	-7.6	-2.0	-13.5	-2.5	-20.4	.	.	.	.	.	.
O=C(/C=C/c1cccc(F)c1)N1CCc2ccccc21	72.1*	31.0	94.5*	-0.4	74.0*	-0.5	-24.5	-13.8	-3.3	-6.1	-6.7
COc1c(N2CCNC(C)C2)c(F)cc2c(=O)c(C(=O)O)cn(C3CC3)c12 (stereo not given)	-1.1	.	-4.4	.	-4.2	.	.	.	.	.	.
CSc1ccc(/C=N/NC(=O)c2cc(O)cc(O)c2)cc1	22.1	-169.4	43.4	3.3	58.2*	-0.6	59.1*	57.9*	84.4*	65.2*	64.9*
C=CCc1cccc(/C=N/NC(=O)CNc2cccc3ccccc23)c1O	33.7	-215.7	31.4	-1.5	71.6*	5.3	7.3	7.2	17.7	12.8	9.5
Oc1ccc(C=Nc2cccc3ccccc23)c(O)c1	44.4	-434.6	33.4	-1.2	70.1*	12.8	-6.8	2.5	1.4	9.3	1.0
COc1ccc(OCC(=O)N(C)CC2COc3ccccc3O2)cc1 (stereo not given)	-0.7	9.5	3.6	0.1	0.3	.	.	.	.	.	.
CC(=O)Nc1nc2cc3c(cc2s1)OCO3	39.9	5.1	56.3*	1.2	68.5*	6.1	44.1	52.6*	86.5*	82.9*	25.7
O=C(Nc1ccc2c(c1)OCCO2)c1[nH]c(C(F)(F)F)nc1-c1ccccc1	.	19.3	.	1.1	.	.	.	.	.	.	.
COc1ccccc1-n1c(=O)oc2ccc(Cl)cc2c1=O	39.8	4.1	12.1	4.6	53.0*	0.3	52.8*	50.2*	55.4*	30.4	5.0
Oc1ccc(-c2csc(-c3cccnc3)n2)c(O)c1	35.3	-73.8	55.2*	0.4	66.1*	-4.8	44.4	41.9	82.0*	54.4*	58.0*
CCOc1cc(-c2nc3ccccc3s2)ccc1O	3.6	-420.6	10.5	-193.4	27.3	-0.9	.	.	.	.	.
SMILES	SENP8 block-1	SENP8 block-2	SENP7 block	SENP1 inh	SENP6 inh	HSP90 refold inh	SENP8 conf	SENP6 confirm	SENP7 confirm	Casp3 select	Luc interf
Fc1ccc(/C=N/Nc2ccccn2)cc1	45.9	11.3	64.2*	0.7	66.5*	1.8	29.7	42.3	82.5*	56.5*	42.2
CCC(=O)NC(=S)Nc1ccc(-c2nc3ccc(C)cc3s2)cc1	7.7	-203.3	14.0	-12.4	-3.9	-1.3	.	.	.	.	.
COc1cc(NC(=O)Cn2cnc3c(NCc4ccccc4)ncnc32)cc(OC)c1OC	.	22.1	7.6	-1.8	.	.	.	.	.	.	.
Cc1ccc(C)c(NC(=O)Nc2ccc3c(c2)OCO3)c1	2.4	4.9	29.7	3.2	16.9	3.5	.	.	.	.	.
N#Cc1c(NC(=O)COC(=O)c2ccc(F)cc2)sc2c1CCC2	1.4	-3.5	51.4*	-3.4	-4.2	-2.0	-5.0	-4.2	1.6	9.6	7.7
O=C(/C(C=Nc1ccc(F)cc1)=C(/O)c1ccco1)C(F)(F)F	46.5	-116.6	79.1*	-60.4	77.1*	-3.4	-1.6	4.1	12.4	35.5	28.7
O=C(NC(=S)Nc1ccc(NC(=O)c2ccccc2)cc1)c1ccc(F)cc1	-5.9	13.5	1.6	5.8	-8.3	-1.5	.	.	.	.	.
COC(=O)c1sccc1N/N=C/c1cccc(Oc2ccccc2)c1	94.9*	-98.7	96.9*	0.0	63.1*	16.9*	30.4	53.2*	34.3	94.2*	9.0
CCOC(=O)c1sc(Nc2ccccc2Cl)nc1C	27.6	-106.5	41.6	2.7	62.6*	-0.8	44.7	44.4	73.1*	35.1	39.9
O=C1CCc2cc(Br)ccc2O1	.	5.2	.	1.9	.	.	.	.	.	.	.
Cc1nn(-c2ccccc2)c(Cl)c1/C=N/NC(=O)c1ccnn1C	86.5*	5.1	94.1*	-2.8	94.0*	4.8	59.3*	80.8*	97.3*	92.4*	54.8*
O=C(Nc1ccc(C(=O)Oc2ccccc2)c(O)c1)c1ccco1	73.0*	-23.8	81.7*	0.9	90.9*	-1.0	79.8*	80.8*	95.6*	65.7*	31.5
COc1ccc(-c2nc3c(Br)c(N)c(Br)cc3o2)cc1	4.1	-56.2	80.4*	-2.9	4.3	-6.8	-8.2	-12.0	11.5	38.0	-10.6
